From ChEMBL document CHEMBL1932989, “Dibasic biphenyl H3 receptor antagonists: Steric tolerance for a lipophilic side chain” (Eur J Med Chem, 2012) come the findings set out here.

The source made the active and inactive calls. The calls are words filed in the database; no cut-off is given here. Bounds are passed on as bounds.

In assay [1] the target is T1, Histamine H3 receptor (Homo sapiens, UniProt Q9Y5N1). Put plainly: Displacement of [3H]RAMHA from human histamine H3 receptor expressed in GPCR97 transfected human SK-N-MC cells. Format: cell-based. In a few lines: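 SK-N-MC cell membranes stably expressing human H3; 60 min at room temperature with 0.5 nM [3H]-(R)-α-methylhistamine, competitor 0.01 nM–10 μM. Filtration, two washes with ice-cold 50 mM Tris–HCl/5 mM EDTA. Nonspecific binding with 10 μM histamine. pIC50 from displacement curves converted to pKi by Cheng–Prusoff; means ± SEM.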
In general terms: Loss of bound radioactivity is the signal in a displacement assay; it reports binding, not function.

Assay [2] addresses Histamine H3 receptor (Rattus norvegicus, UniProt Q9QYN8). Put plainly: Displacement of [3H]RAMHA from rat histamine H3 receptor in rat cerebral cortex membranes. The format is cell membranes, Membrane. Summed up:
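Rat brain membranes (Kilpatrick method) incubated 45 min with 0.5 nM [3H]-(R)-α-methylhistamine and compound (0.03 nM–10 μM) in 50 mM Tris–HCl pH 7.4, 50 mM NaCl, 0.5 mM EDTA. Vacuum filtration, two ice-cold buffer rinses. Nonspecific binding with 10 μM thioperamide. pIC50 converted to pKi via Cheng–Prusoff; means ± SEM.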

The target of assay [3] is T1, Histamine H3 receptor. Put plainly: Antagonist activity at human histamine H3 receptor expressed in human SK-N-MC cells assessed as inhibition of (R)-alpha-methylhistamine-induced effect after 6 hrs by beta-galactosidase reporter gene assay. The format is functional, cell-based. In a few lines:
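SK-N-MC cells expressing human H3 receptor and a β-galactosidase reporter; compounds (1 nM–10 µM) added 10 min before (R)-α-methylhistamine (0.1–100 nM), forskolin 5 µM added 5 min after compound. Incubated 6 h at 37 °C, cells lysed, chlorophenol red β-D-galactopyranoside colour read at 570 nm. Response as % agonist maximum; pKB by Furchgott equation, or pD2' by Van Rossum for non-surmountable antagonism; mean ± SEM.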
In general terms: Reporter assays use an easily measured gene product as a stand-in for the process of interest.

In another assay the target is Histamine H4 receptor (Homo sapiens, UniProt Q9H3N8). Put plainly: Displacement of [3H]histamine from human histamine H4 receptor expressed in GPCR97 transfected human SK-N-MC cells. Format: cell-based. In a few lines: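 Membranes of SK-N-MC cells stably expressing human H4, 60 min at room temperature with 10 nM [3H]-histamine, competitor 0.01 nM–10 μM. Filtration with two ice-cold Tris–HCl/EDTA washes. 10 μM histamine defined nonspecific binding. pKi derived from pIC50 by Cheng–Prusoff.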

The target in assay [4] is Histamine H1 receptor (Cavia porcellus) (UniProt P31389). Put plainly: Antagonist activity at histamine H1 receptor in guinea pig longitudinally mounted ileum assessed as […] up to 10 uM […]. The format is functional, tissue-based.
For assay [5], the target named is Histamine H2 receptor (Cavia porcellus) (UniProt P47747). Put plainly: Antagonist activity at histamine H2 receptor in guinea pig spontaneously beating isolated atria assessed as changes in rate of spontaneous beating at 1 uM by cardiotachograph analysis.
Assay [6] deals with Neuronal acetylcholine receptor subunit alpha-7 (Homo sapiens) (UniProt P36544). Put plainly: Displacement of [125I]alpha-bungarotoxin from human alpha7 nicotinic receptor at 1 uM by scintillation counting. In a few lines:
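Membrane homogenates bearing human α7 nicotinic receptor (20 µg protein) incubated 120 min at 37 °C with 0.05 nM [125I]α-bungarotoxin in 50 mM K2HPO4/KH2PO4 pH 7.4, 10 mM MgCl2, 0.1% BSA. Nonspecific binding with 1 µM α-bungarotoxin. Filtration on PEI-soaked glass fibre, scintillation counting; % inhibition of specific binding, duplicate.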

Assay [7] concerns the target Histamine H2 receptor (Cavia porcellus) (UniProt P47747). The conditions noted are these: Ileum.

Histamine H2 receptor (Cavia porcellus), sequence (P47747 whole entry): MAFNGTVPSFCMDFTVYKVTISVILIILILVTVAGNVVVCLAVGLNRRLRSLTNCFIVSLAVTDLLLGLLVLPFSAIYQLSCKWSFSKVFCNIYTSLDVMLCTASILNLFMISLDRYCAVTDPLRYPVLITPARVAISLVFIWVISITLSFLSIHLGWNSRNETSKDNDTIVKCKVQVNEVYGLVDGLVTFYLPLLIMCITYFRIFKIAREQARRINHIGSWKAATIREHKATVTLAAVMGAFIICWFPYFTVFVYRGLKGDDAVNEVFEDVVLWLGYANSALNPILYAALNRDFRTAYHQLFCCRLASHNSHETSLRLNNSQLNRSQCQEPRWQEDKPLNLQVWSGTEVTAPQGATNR
Histamine H3 receptor (Rattus norvegicus, UniProt Q9QYN8), sequence (Q9QYN8 whole entry): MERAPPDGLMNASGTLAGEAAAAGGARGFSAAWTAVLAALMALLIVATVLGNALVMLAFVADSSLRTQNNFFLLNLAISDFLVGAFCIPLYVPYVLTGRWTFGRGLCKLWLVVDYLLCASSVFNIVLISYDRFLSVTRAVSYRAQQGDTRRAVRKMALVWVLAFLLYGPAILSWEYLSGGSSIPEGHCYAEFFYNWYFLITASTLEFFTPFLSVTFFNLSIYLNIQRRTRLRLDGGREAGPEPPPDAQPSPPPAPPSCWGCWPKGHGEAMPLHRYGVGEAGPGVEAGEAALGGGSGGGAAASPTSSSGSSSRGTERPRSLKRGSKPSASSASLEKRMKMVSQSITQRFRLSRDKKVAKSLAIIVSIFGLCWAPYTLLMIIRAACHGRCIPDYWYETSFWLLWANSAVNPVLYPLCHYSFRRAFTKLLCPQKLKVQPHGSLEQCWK
Histamine H1 receptor (Cavia porcellus), sequence (P31389 whole entry): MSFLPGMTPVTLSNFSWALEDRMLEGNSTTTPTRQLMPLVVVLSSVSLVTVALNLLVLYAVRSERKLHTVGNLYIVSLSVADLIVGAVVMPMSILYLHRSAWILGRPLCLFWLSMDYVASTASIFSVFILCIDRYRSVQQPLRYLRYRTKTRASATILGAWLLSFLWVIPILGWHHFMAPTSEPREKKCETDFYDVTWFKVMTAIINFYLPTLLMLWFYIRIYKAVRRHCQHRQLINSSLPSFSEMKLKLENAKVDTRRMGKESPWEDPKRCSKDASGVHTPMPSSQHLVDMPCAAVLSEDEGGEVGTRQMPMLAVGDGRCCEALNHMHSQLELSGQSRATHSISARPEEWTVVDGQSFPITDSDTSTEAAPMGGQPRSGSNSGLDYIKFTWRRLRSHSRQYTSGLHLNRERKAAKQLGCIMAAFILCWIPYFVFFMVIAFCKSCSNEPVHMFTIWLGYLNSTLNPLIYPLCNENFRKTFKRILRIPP
T1 sequence (Q9Y5N1 whole entry): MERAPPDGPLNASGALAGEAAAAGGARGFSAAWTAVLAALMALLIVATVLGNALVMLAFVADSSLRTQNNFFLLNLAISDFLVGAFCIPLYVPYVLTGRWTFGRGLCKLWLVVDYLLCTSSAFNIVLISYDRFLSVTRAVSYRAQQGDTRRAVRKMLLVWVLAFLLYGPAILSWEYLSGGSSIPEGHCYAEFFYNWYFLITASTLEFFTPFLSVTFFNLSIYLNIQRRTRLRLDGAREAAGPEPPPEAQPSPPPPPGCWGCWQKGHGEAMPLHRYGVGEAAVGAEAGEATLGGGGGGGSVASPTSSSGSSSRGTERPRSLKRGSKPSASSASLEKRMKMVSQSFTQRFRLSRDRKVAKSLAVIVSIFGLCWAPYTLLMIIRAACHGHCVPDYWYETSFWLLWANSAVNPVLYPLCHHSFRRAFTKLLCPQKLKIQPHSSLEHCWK
Histamine H4 receptor, sequence (Q9H3N8 whole entry): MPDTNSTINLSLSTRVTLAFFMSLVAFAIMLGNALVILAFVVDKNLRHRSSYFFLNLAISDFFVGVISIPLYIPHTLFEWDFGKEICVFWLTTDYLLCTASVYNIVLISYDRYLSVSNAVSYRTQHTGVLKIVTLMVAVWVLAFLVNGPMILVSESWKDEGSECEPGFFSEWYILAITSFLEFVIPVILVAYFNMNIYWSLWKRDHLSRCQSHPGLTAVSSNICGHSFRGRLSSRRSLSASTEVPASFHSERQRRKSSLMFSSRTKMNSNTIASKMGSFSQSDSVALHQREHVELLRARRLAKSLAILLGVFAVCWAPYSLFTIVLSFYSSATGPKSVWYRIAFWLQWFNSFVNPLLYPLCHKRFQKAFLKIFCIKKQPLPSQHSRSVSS
Neuronal acetylcholine receptor subunit alpha-7 (Homo sapiens), sequence (P36544 whole entry): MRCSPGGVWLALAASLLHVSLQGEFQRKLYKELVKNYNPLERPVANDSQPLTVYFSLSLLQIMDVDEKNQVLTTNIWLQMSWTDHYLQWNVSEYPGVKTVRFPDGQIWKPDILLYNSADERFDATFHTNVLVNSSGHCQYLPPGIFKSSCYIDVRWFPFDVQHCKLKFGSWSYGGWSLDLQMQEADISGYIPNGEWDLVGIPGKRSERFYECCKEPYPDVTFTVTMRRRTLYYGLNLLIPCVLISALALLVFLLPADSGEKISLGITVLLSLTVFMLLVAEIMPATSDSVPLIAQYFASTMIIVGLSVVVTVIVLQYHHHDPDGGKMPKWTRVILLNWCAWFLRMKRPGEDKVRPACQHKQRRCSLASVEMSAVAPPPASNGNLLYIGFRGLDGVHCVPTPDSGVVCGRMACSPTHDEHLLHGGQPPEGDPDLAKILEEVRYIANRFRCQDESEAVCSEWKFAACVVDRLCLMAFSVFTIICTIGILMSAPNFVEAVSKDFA

For orientation: Ki means the equilibrium dissociation constant of an inhibitor or competing ligand from its target. Usually pKb stands for −log10 of the Kb, conventionally taken in molar units. With `COCCC[C@@H](c1ccc(-c2ccc(CN3CCCCC3)cc2)cc1)N1CCC[C@@H]1C`, the Ki is 0.871 nM on Histamine H3 receptor [1], 1.78 nM at Histamine H3 receptor [2] and at least 31600 nM at Histamine H4 receptor. Also, on Histamine H3 receptor [3], the negative-log Kb (pKb) came out at 10. Further, the outcome in assay [4] and in assay [5] was inactive.

Regarding `CCCC[C@H](c1ccc(-c2ccc(CN3CCCCC3)cc2)cc1)N1CCCC[C@@H]1C`, the values for the Ki at Histamine H3 receptor [1], at Histamine H3 receptor [2] and on Histamine H4 receptor were 3.02 nM, 26.3 nM and at least 31600 nM, respectively. Further, at Histamine H3 receptor [3], the pKb stood at 8.91. Moreover, the outcome in assay [4] and in assay [5] was inactive.

For the compound `COc1ccc(OCCC[C@@H](c2ccc(-c3ccc(CN4CCCCC4)cc3)cc2)N2CCC[C@@H]2C)cc1`, the values for the inhibitory constant (Ki) on Histamine H3 receptor [1], on Histamine H3 receptor [2] and at Histamine H4 receptor were 2.04 nM, 2.09 nM and at least 31600 nM, respectively. The pKb at Histamine H3 receptor [3] worked out at 8.71. Also, the outcome in assay [4] and in assay [5] was inactive.

Take `CCCC[C@@H](c1ccc(-c2ccc(CN3CCCCC3)cc2)cc1)N1CCC[C@@H]1C`: the Ki at Histamine H3 receptor [1] was 1.26 nM; on Histamine H3 receptor [2] it was 1.41 nM; at Histamine H4 receptor, at least 31600 nM. For the same compound, the pKb at Histamine H3 receptor [3] was determined as 8.37. For the same compound, the result in assay [4] and in assay [5] was inactive.

With `CCCC[C@@H](c1ccc(-c2ccc(CN3CCCCC3)cc2)cc1)N1CCC[C@H]1C`, the Ki on Histamine H3 receptor [1] was 2.34 nM; on Histamine H3 receptor [2], 16.2 nM; on Histamine H4 receptor it was at least 31600 nM. For the same compound, on Histamine H3 receptor [3], the pKb was found to be 8.58. Further, the result in assay [4] and in assay [5] was inactive.

`C[C@@H]1CCCN1Cc1ccc(-c2ccc(C(Cc3ccccc3)N3CCCCC3)cc2)cc1` (mixture of isomers): the inhibitory constant (Ki) is 5.62 nM at Histamine H3 receptor [1], 29.5 nM on Histamine H3 receptor [2] and at least 31600 nM at Histamine H4 receptor. Further, the negative logarithm of the Kb (pKb) on Histamine H3 receptor [3] amounted to 8.87. For the same compound, the outcome in assay [4] and in assay [5] was inactive.

As for `C[C@H]1CCCN1[C@H](CCCOc1ccccc1)c1ccc(-c2ccc(CN3CCCCC3)cc2)cc1`, the inhibition constant (Ki) at Histamine H3 receptor [1] is 0.513 nM; at Histamine H3 receptor [2] it was 6.61 nM; on Histamine H4 receptor, at least 31600 nM. Also, on Histamine H3 receptor [3], the negative logarithm of the Kb (pKb) was 8.48. Moreover, the outcome in assay [4] and in assay [5] was inactive. The inhibition entry in assay [6] was “inactive”.

With `CCCCC(c1ccc(-c2ccc(CN3CCCCC3)cc2)cc1)N1CCCCC1` (racemic), the figures for the inhibition constant (Ki) at Histamine H3 receptor [1], on Histamine H3 receptor [2] and at Histamine H4 receptor were 1.29 nM, 4.27 nM and at least 31600 nM, respectively. For the same compound, on Histamine H3 receptor [3], the negative logarithm of the Kb (pKb) stood at 8.81. For the same compound, the result in assay [4] and in assay [5] was inactive.

As for `c1cc(-c2ccc(CN3CCCCC3)cc2)ccc1CN1CCCCC1`, the pKb at Histamine H3 receptor [3] is 8.77.

As to `CCCCC(c1ccc(-c2ccc(C)cc2)cc1)N1CCCCC1` (racemic), the inhibition constant Ki on Histamine H3 receptor [1] was 13500 nM; on Histamine H3 receptor [2] it was 43700 nM; on Histamine H4 receptor, at least 31600 nM. Further, the result in assay [5] was inactive.

As for `CCCCCc1ccc(-c2ccc(CN3CCCCC3)cc2)cc1`, the inhibition constant (Ki) on Histamine H3 receptor [1] is 12900 nM; at Histamine H3 receptor [2], 60300 nM; at Histamine H4 receptor, at least 31600 nM. Also, in assay [5], the result was inactive.

`CN(C)C(Cc1ccccc1)c1ccc(-c2ccc(CN3CCCCC3)cc2)cc1` (racemic): the Ki is 16.6 nM on Histamine H3 receptor [1], 30.2 nM at Histamine H3 receptor [2] and at least 31600 nM at Histamine H4 receptor. Further, the pKb on Histamine H3 receptor [3] turned out to be 7.56. Also, the result in assay [4] and in assay [5] was inactive.

Take `COCCC[C@H](c1ccc(-c2ccc(CN3CCCCC3)cc2)cc1)N1CCC[C@@H]1C`: the inhibitory constant (Ki) was 2 nM at Histamine H3 receptor [1], 1.48 nM at Histamine H3 receptor [2] and at least 31600 nM on Histamine H4 receptor. Besides, the negative-log Kb (pKb) on Histamine H3 receptor [3] was found to be 9.64. For the same compound, the result in assay [4] and in assay [5] was inactive.

For `c1ccc(CC(c2ccc(-c3ccc(CN4CCCCC4)cc3)cc2)N2CCCCC2)cc1` (racemic), the Ki was 19.1 nM on Histamine H3 receptor [1], 112 nM on Histamine H3 receptor [2] and at least 31600 nM on Histamine H4 receptor. The pKb at Histamine H3 receptor [3] turned out to be 8.3. In addition, the outcome in assay [4] and in assay [5] was inactive.

For `C[C@H]1CCCN1Cc1ccc(-c2ccc(CN3CCCCC3)cc2)cc1`, the inhibitory constant (Ki) on Histamine H3 receptor [1] was 0.661 nM; at Histamine H3 receptor [2], 0.372 nM; on Histamine H4 receptor, at least 31600 nM. In addition, the pKb on Histamine H3 receptor [3] was determined as 9.46. Besides, the result in assay [4] and in assay [5] was inactive.

With `C[C@H]1CCCN1[C@@H](CCCOc1ccccc1)c1ccc(-c2ccc(CN3CCCCC3)cc2)cc1`, the Ki is 2.57 nM on Histamine H3 receptor [1], 4.68 nM on Histamine H3 receptor [2] and at least 31600 nM at Histamine H4 receptor. For the same compound, the negative-log Kb (pKb) on Histamine H3 receptor [3] was found to be 9.15. Also, the outcome in assay [4] and in assay [5] was inactive.

Turning to `CCCC[C@@H](c1ccc(-c2ccc(CN3CCCCC3)cc2)cc1)N1CCCC[C@@H]1C`, the Ki at Histamine H3 receptor [1] is 2.45 nM; on Histamine H3 receptor [2], 26.3 nM; at Histamine H4 receptor, at least 31600 nM. Besides, the negative-log Kb (pKb) at Histamine H3 receptor [3] stood at 8.94. The outcome in assay [4] and in assay [5] was inactive.

`COc1ccc(OCCC[C@H](c2ccc(-c3ccc(CN4CCCCC4)cc3)cc2)N2CCC[C@@H]2C)cc1`: the inhibitory constant (Ki) on Histamine H3 receptor [1] was 1.26 nM; at Histamine H3 receptor [2], 6.61 nM; on Histamine H4 receptor, at least 31600 nM. Moreover, the pKb at Histamine H3 receptor [3] was found to be 8.71. Moreover, the outcome in assay [4] and in assay [5] was inactive.

`CCCC[C@H](c1ccc(-c2ccc(CN3CCCCC3)cc2)cc1)N1CCC[C@@H]1C`: the Ki was 1.55 nM at Histamine H3 receptor [1], 8.71 nM on Histamine H3 receptor [2] and at least 31600 nM at Histamine H4 receptor. Further, the pKb at Histamine H3 receptor [3] was 8.81. Besides, the outcome in assay [4] and in assay [5] was inactive.

As for `CCCC[C@H](c1ccc(-c2ccc(CN3CCCCC3)cc2)cc1)N1CCC[C@H]1C`, the Ki was 2.45 nM at Histamine H3 receptor [1], 12.6 nM at Histamine H3 receptor [2] and at least 31600 nM at Histamine H4 receptor. Besides, the pKb on Histamine H3 receptor [3] amounted to 8.8; in assay [7], 5.13. In addition, the outcome in assay [4] was inactive.

For `C[C@@H]1CCCN1Cc1ccc(-c2ccc(CN3CCCCC3)cc2)cc1`, the inhibitory constant (Ki) on Histamine H3 receptor [1] was 1.48 nM; at Histamine H3 receptor [2], 3.55 nM; at Histamine H4 receptor, at least 31600 nM. The pKb on Histamine H3 receptor [3] stood at 9.16. The result in assay [4] and in assay [5] was inactive.
